# ROMK mod = human ROMK K+ channel modulation, primary screen; 130,000 compounds, 2% hits; P48048; B-score at 10 µM; AID 1918; Tet-inducible ROMK, thallium flux fluorescence; actives lie on both sides;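 active = signal ratio slope over the read window, or its plate-corrected B-score, at least 3 SD from the plate mean, either direction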;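 also: B-score of the F/F0 ratio slope over 7 to 12 s after thallium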
# PKD1 kinase inh = inhibitors of human PKD1 kinase | Q15139 | PKD1 kinase fluorescence polarization assay | inhibition, % (test concentration not listed) | 200,000 compounds, 0.056% hits; in the data active = inhibition above about 50%
# Arbovirus inh = arbovirus infection inhibition; arbovirus infection cell-based antiviral screen; inhibition, % at 10 µM; 200,000 compounds, 0.37% hits; AID 1251; in the data active = inhibition above about 30%
# Mdm2 ligase inh = Mdm2 E3 ligase (human) inhibition | Q00987 | cell-based MDM2 ubiquitination luciferase reporter, 2 h; 0 = plate control, 100 = twice control, blank-subtracted | signal enhancement, % at 5 µM | 210,000 compounds, 0.11% hits | AID 1230;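 active = signal enhancement of 30% or more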;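 also: luminescence tracks abundance of the self-degrading MDM2-luciferase fusion protein; higher signal means inhibition of MDM2 E3 ligase activity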
#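 Assay system: stable mammalian line carrying autodegrading MDM2–luciferase fusion reporter; amount: 2000 cells seeded into each well; buffer or medium: DMEM; benchmarks: plate control and blank wells; signal: luciferase luminescence; timing: 2 h compound exposure at 37 °C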
# Calpain2 inh = calpain II (pig) inhibition; inhibition, % at 16 µM; purified calpain II, fluorogenic peptide substrate, 30 min; 220,000 compounds, 0.37% hits; AID 1236;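 active = inhibition above about 50%, limit read from the data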
# KCC2 mod = modulators of human KCC2 chloride dependent transport | Q9H2X9 | KCC2 cells, thallium flux FluoZin-2 fluorescence | B-score of Tl+ flux slope (higher = more flux/activation; lower = inhibition) at 10 µM | 190,000 compounds, 2.2% hits;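 active = thallium flux slope and its plate-corrected score both differing from the plate sample mean at a set confidence after two filtering rounds, in either direction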;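 also: slope of fluorescence scaled to starting intensity during 10 to 20 s after thallium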
# Numbers without * were called inactive; i = inactive; nt = not tested or not shown. Compounds with a hit are over-represented: about 3.7% of the library has one in this group of screens.
SMILES,ROMK mod,PKD1 kinase inh,Arbovirus inh,Mdm2 ligase inh,Calpain2 inh,KCC2 mod
CCC(=O)OCC(=O)Nc1cc([N+](=O)[O-])ccc1OC,0.82,1,0,-6,-5,-0.22
COc1ccc(C2/C=C\CN(CC(C)(C)C)CC(=O)N2Cc2ccc(F)cc2)cc1 (stereo unspecified),nt,nt,nt,12,-2,-0.55
CCc1ccc(NC(=O)C(=O)NNC(=O)COc2cccc(OC)c2)cc1,2.8*,-3,5,-3,-29,18*
O=C(/C=C/c1ccccc1)c1cc(Br)ccc(=O)c1O,-1,-2,-5,-10,-16,16*
OCCNc1nc(Nc2ccccc2)nc2ccccc12,-2.9,13,34*,-12,19,-0.57
COc1cccc(C(=O)Nc2cnn(C(C)C)c2)c1,0.018,-5,1,-15,-23,0.81
O=C(CSc1nnnn1C1CCCCC1)Nc1ccccc1F,-1.6,-2,-2,-8,-6,1.3
O=c1c(-c2ccccc2)c[nH]n1-c1cccc([N+](=O)[O-])c1,0.68,-5,35*,-16,26,-0.41
Cn1ccc(C(=O)OCC(=O)Nc2cccc3ccccc23)n1,-0.016,3,-7,-2,-26,0.63
COCCn1c(-c2ccc(Cl)cc2)cnc1SCC(=O)NCc1cccs1,0.63,1,58*,4,1,-0.91
CCOC(=O)/C(=C/c1ccc(N2CCC(c3ccccc3)=N2)cc1)C(C)=O,-3.4*,-10,-2,-9,-455,-0.62
CCOC(=O)C1(CCc2ccccc2)CCN(C(=O)CN2C(=O)CSC2=O)CC1,0.11,-4,1,-7,9,-0.77
COc1ccc(NC(=O)c2ccc(COc3ccccc3Br)o2)cc1OC,nt,1,-35,-7,20,-6*
COc1ccccc1-c1cc(SC)c(C#N)c(=O)o1,-2.2,-1,-7,36*,-24,-0.012
CCCC(=O)Nc1ccc(Sc2ccc([N+](=O)[O-])cc2)cc1,nt,3,6,-11,58*,0.42
Cc1ccc(NC2=C(CC(=O)O)C(c3ccccc3)N(c3ccc(C)cc3)C2=O)cc1 (stereo unspecified),-0.0092,-4,-10,-17,-45,-1.9
CC1(CCc2ccccc2)NC(=S)N(c2ccc(Cl)cc2)N1 (stereo unspecified),-0.47,9,-35,7,-7,-0.03
Cc1cccc(N2C(=O)CS/C2=N\NC(=O)c2ccc(Cl)cc2)c1C,0.11,-7,5,4,-11,3*
CCN(Cc1ccncc1)Cc1c(O)ccc2cc(Br)ccc12,-0.12,-5,31*,2,-24,-0.69
COc1ccc(-c2nc3ccccc3c(C(=O)Nc3ccc(S(=O)(=O)Nc4cc(C)on4)cc3)c2C)cc1,4.2*,-5,-6,-24,-89,0.082
O=C(NNC(=O)c1cccs1)c1ccc(Cl)c([N+](=O)[O-])c1,-0.33,3,2,-12,24,-0.41
COc1ccc(-c2nnc(Nc3nc4c(OC)cccc4s3)o2)c(OC)c1,7.3*,-12,-22,-3,-168,85*
COCCn1c(C)cc(C(=O)CSc2nc3ccccc3c(=O)n2Cc2ccco2)c1C,-0.16,-6,-1,18,8,-1.6
CCCC1=NN2C(=N)/C(=C\c3cc(C)n(-c4cccc(C)c4)c3C)C(=O)N=C2S1,-0.64,-2,33*,nt,-187,0.85
CCOc1ccccc1N1CC(C(=O)Nc2cccc(S(=O)(=O)N3CCCCC3)c2)CC1=O (stereo unspecified),0.23,-5,12,-10,-25,-0.3
SMILES,ROMK mod,PKD1 kinase inh,Arbovirus inh,Mdm2 ligase inh,Calpain2 inh,KCC2 mod
Cc1nnc(SCC(=O)N2CCc3ccccc32)s1,nt,-6,39*,-14,-10,nt
Cc1cccc(C)c1Nc1nnc(SC/C(O)=C(\C#N)c2nc3ccccc3[nH]2)s1,0.9,1,30*,-2,-47,-1.3
Cc1ccc(CNC(=O)C2CC(c3ccccc3F)=NO2)cc1 (stereo unspecified),nt,nt,nt,19,4,-1.2
C/C(CC(=O)Nc1cccc(Cl)c1Cl)=N\NC(=O)c1ccccc1C,nt,4,-7,-2,-16,0.092
CCCNC(=O)NC(=O)CSc1nncs1,-0.96,-2,18,-14,-11,-0.076
Cc1ccc(C(=O)OCc2ccc3c(c2)OCO3)cc1S(=O)(=O)N1CCCCC1,-1.8,-8,-2,1,23,nt
COc1ccc(-c2csc(NC(=O)C3=NN(c4ccccc4)C(=O)CC3)n2)cc1,0.22,1,31*,-19,-120,-0.66
COc1ccc(NC2=NC(=S)N(c3ccccc3C)C23CCCCC3)cc1,nt,-5,0,-17,-8,89*
O=C(c1c[nH]c(C(=O)N2CCN(c3ccccc3F)CC2)c1)c1cccc(Cl)c1Cl,-0.16,7,-21,-10,-31,0.19
O=Cc1cn(-c2ccccc2)nc1-c1cc2cc(O)ccc2oc1=O,-0.52,2,33*,22,-479,-1.1
Cc1ccccc1NC(=S)N(CCc1c(C)[nH]c2ccc(F)cc12)Cc1cccnc1,-0.055,-1,4,-6,64*,0.87
FC(F)(F)c1ccc(Oc2ccc3ccccc3c2Br)nc1,nt,-16,35*,-11,13,1.4
NNc1nc2ccccc2nc1C(F)(F)F,-0.54,-3,0,-6,-50,2.8
O=[N+]([O-])c1cccc(N2Cc3ccccc3C2)c1,-0.36,-6,0,-22,8,0.27
N#C/C(=C\c1cc2ccccc2nc1N1CCCCC1)C(N)=O,-1.7,-7,35*,2,10,-0.92
O=C(NCc1ccco1)C1CCN(C(=O)c2cc3sccc3n2Cc2ccc(Cl)cc2)CC1,-1.9,-14,-13,-3,57*,-1.2
Cc1cc(/C=N/NC(=O)c2ccccc2F)c(C)n1-c1ccccc1,4.2*,-6,-9,-49,31,-1.6
FC(F)(F)c1cnc(NNC(=S)Nc2ccccc2Cl)c(Cl)c1,nt,-2,-7,-16,27,29*
CC1CCCCC1n1c(=S)[nH]c2ccccc2c1=O (stereo unspecified),nt,-3,-35,-6,21,187*
Cn1c(-c2ccccc2)c(C=O)c2ccccc21,-0.22,7,-2,12,1,-3.1
COCCNCCCCOc1c(Cl)cc(C)cc1Br,nt,1,-20,-6,-6,-0.53
Oc1ccc(NC(=S)N=Nc2c(O)[nH]c3ccccc23)cc1,0.63,-2,-14,-15,-1,-1.7
Oc1ccccc1CN1CCCN(Cc2ccccc2O)C1,nt,-5,70*,-13,27,-0.089

# Compound activity from PubChem.
